The target in test [1] is DNA topoisomerase 2-alpha (Homo sapiens) (UniProt P11388). The test can be described thus: Inhibition of recombinant human DNA topoisomerase 2-alpha at 20 uM using supercoiled pBR322 DNA as substrate after 30 mins by densitometric analysis relative to control. The essentials: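 200 ng supercoiled pBR322 with 4 units human topo IIα, 30 min at 30 °C, in 10 mM Tris–HCl pH 7.9, 50 mM NaCl, 5 mM MgCl2, 1 mM EDTA, 1 mM ATP, 15 μg/mL BSA. Stopped with EDTA, run on 1% agarose/TAE at 60 V for 1 h, bands quantified by densitometry. Etoposide as positive control. Screening at 100 μM; above 30% inhibition, retested at 20 μM.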
Sequence of DNA topoisomerase 2-alpha (Homo sapiens) (P11388 whole entry): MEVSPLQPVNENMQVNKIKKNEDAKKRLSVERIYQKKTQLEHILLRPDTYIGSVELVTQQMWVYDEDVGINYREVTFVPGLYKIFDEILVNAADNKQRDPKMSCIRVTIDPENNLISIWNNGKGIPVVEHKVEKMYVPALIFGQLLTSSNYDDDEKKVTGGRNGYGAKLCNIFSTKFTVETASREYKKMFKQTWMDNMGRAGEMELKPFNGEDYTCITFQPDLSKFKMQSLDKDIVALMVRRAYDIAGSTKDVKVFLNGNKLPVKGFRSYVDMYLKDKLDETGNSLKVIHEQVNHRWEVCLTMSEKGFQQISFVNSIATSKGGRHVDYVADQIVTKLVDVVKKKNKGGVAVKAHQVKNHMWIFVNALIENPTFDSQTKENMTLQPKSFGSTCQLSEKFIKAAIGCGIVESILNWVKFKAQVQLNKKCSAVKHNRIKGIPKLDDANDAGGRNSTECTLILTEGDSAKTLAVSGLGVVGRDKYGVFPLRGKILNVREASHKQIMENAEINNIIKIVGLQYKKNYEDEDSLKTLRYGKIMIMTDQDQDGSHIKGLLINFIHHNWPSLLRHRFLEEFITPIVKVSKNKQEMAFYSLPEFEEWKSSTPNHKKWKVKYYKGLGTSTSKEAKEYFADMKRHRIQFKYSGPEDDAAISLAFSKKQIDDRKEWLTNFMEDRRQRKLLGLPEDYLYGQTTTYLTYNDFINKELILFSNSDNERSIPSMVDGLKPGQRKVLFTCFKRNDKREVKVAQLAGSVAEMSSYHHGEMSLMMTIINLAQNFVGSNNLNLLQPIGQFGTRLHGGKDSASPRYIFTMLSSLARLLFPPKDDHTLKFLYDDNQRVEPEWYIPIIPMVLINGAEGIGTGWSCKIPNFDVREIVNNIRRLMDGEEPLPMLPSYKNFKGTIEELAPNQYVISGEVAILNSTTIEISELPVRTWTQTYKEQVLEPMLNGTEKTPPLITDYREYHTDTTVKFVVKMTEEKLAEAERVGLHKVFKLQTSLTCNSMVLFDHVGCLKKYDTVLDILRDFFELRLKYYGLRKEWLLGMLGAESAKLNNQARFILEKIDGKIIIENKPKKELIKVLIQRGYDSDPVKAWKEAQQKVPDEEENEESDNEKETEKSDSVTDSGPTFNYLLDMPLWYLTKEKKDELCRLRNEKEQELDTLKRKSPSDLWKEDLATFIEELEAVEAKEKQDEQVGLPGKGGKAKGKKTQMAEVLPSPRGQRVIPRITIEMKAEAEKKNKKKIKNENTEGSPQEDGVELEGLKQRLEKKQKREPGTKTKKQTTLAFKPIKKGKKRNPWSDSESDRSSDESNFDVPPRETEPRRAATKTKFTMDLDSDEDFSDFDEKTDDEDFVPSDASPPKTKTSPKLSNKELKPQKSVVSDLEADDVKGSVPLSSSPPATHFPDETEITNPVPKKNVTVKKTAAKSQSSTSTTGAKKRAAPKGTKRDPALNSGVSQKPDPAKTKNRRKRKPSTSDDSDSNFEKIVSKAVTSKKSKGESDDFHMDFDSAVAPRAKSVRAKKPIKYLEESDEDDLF

The target is the same in test [2]. The test can be described thus: Potency index, ratio of test compound activity to etoposide activity for recombinant human DNA topoisomerase 2-alpha at 20 uM.
Test [3] has as its target T1, DNA topoisomerase 1 (Homo sapiens) (UniProt P11387).
T1 sequence (whole entry): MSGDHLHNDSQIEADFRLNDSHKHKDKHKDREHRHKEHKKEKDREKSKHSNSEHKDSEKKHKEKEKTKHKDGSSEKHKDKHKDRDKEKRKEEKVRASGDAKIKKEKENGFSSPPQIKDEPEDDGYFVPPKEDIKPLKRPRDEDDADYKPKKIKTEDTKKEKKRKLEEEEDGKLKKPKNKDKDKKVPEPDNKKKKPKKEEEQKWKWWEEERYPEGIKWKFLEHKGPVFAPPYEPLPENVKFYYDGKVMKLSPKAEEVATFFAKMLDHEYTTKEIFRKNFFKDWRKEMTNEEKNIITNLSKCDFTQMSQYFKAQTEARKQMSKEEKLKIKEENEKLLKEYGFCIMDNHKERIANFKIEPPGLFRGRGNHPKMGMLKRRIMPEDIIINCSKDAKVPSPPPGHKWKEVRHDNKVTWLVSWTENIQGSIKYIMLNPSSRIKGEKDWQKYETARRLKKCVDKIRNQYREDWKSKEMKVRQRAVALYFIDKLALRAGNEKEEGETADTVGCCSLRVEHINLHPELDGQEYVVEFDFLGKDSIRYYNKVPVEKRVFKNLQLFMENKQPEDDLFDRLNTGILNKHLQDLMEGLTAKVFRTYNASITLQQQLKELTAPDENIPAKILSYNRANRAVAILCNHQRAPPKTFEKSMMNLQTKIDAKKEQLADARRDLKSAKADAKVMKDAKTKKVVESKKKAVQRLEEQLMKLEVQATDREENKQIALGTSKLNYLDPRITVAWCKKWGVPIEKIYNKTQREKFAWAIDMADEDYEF
The test can be described thus: Inhibition of recombinant human DNA topoisomerase 1 at 20 uM using supercoiled pBR322 DNA as substrate after 30 mins by densitometric analysis relative to control. The essentials: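 Relaxation of 100 ng supercoiled pBR322 by 1 unit recombinant human topo I, 37 °C for 30 min, in 10 mM Tris-HCl pH 7.9, 150 mM NaCl, 0.1% BSA, 1 mM spermidine, 5% glycerol. Stopped with sarcosyl solution, run on 1% agarose/TAE at 15 V for 7 h, ethidium bromide stained, bands quantified by densitometry. Camptothecin as positive control. Compounds first screened at 100 μM; those over 30% inhibition retested at 20 μM.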

Take `Cc1ccc(-c2c3c(nc4cnc5ccccc5c24)-c2ccccc2OC3)cc1`: the inhibition (usually how much of the control response was suppressed) in test [1] was 38.3%; in test [3] it was 11.1%. Also, the Ratio in test [2] is 1.25.

(Values after ChEMBL document CHEMBL4229571, “Development of 13H-benzo[f]chromeno[4,3-b][1,7]naphthyridines and their salts as potent cytotoxic agents and topoisomerase I/IIα inhibitors” (2018).)
